# Laboratory results published in ChEMBL document CHEMBL3244344, “Nucleoside conjugates as potential antitumor agents. 2. Synthesis and biological activity of 1-(beta-D-arabinofuranosyl)cytosine conjugates of prednisolone and prednisone” (J Med Chem, 1979).
# Key:
# L1210 [1] = test: Cytotoxicity against mouse L1210 cells assessed as growth inhibition measured at 72 hrs by trypan blue exclusion assay; assay type: functional; settings: L1210, 72 h, read-out: ED50 (the source's name)
# How it was run: (§1)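 L1210 mouse lymphoid leukemia cells seeded at 2–3 × 10⁵ cells/mL in RPMI 1640 + 10% fetal calf serum with compound (from Me2SO stock, final Me2SO 0.5%, compound 100 μM or lower). Viable cells counted by 0.05% Trypan blue exclusion in a hemocytometer at 24, 48, 72 h. Treated/untreated density ratio. ED50 at 72 h interpolated from response curves of three separate experiments.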
# L1210 [2] = test: Antitumor activity against mouse L1210 cells allografted in C3D2F1/J mouse assessed as median survival time at 50 mg/kg, ip qd administered for 5 days (reference value: 9 days); assay type: functional; settings: route intraperitoneal
# L1210 [3] = test: Antitumor activity against mouse L1210 cells allografted in C3D2F1/J mouse assessed as increase in life span at 25 mg/kg, ip qd administered for 5 days relative to control; assay type: functional; settings: 120 h, route intraperitoneal
# L1210 [4] = test: Antitumor activity against mouse L1210 cells allografted in C3D2F1/J mouse assessed as increase in life span at 50 mg/kg, ip qd administered for 5 days relative to control; assay type: functional; settings: 120 h, route intraperitoneal
# L1210 [5] = test: Antitumor activity against mouse L1210 cells allografted in C3D2F1/J mouse assessed as median survival time at 25 mg/kg, ip qd administered for 5 days (reference value: 8 days); assay type: functional; settings: route intraperitoneal
# L1210 [6] = test: Antitumor activity against mouse L1210 cells allografted in C3D2F1/J mouse assessed as increase in life span at 18.2 mg/kg, ip qd administered for 5 days relative to control; assay type: functional; settings: 120 h, route intraperitoneal
# Mus musculus [7] = test: Toxicity in C3D2F1/J mouse allografted with mouse L1210 cells assessed as body weight change at 25 mg/kg, ip qd administered for 5 days measured on day 8 (reference value: 1.81 +/- 0.79 g); assay type: organism-based; design: dose 25 mg/kg, route intraperitoneal; settings: in vivo, 120 h
# Mus musculus [8] = test: Toxicity in C3D2F1/J mouse allografted with mouse L1210 cells assessed as body weight change at 50 mg/kg, ip qd administered for 5 days measured on day 8 (reference value: 1.81 +/- 0.79 g); assay type: organism-based; design: dose 50 mg/kg, route intraperitoneal; settings: in vivo, 120 h
# Mus musculus [9] = test: Toxicity in C3D2F1/J mouse allografted with mouse L1210 cells assessed as body weight change at 18.2 mg/kg, ip qd administered for 5 days measured on day 8 (reference value: 1.81 +/- 0.79 g); assay type: organism-based; design: dose 18.2 mg/kg, route intraperitoneal; settings: in vivo, 120 h
# L1210 [10] = test: Antitumor activity against mouse L1210 cells allografted in C3D2F1/J mouse assessed as median survival time at 18.2 mg/kg, ip qd administered for 5 days (reference value: 10 days); assay type: functional; settings: route intraperitoneal
# Mus musculus [11] = test: Toxicity in C3D2F1/J mouse allografted with mouse L1210 cells assessed as body weight change at 18.2 mg/kg, ip qd administered for 5 days measured on day 8 co-administered with 27 mg/kg prednisolone (reference value: 1.81 +/- 0.79 g); assay type: organism-based; settings: in vivo, 120 h
# Mus musculus [12] = test: Toxicity in C3D2F1/J mouse allografted with mouse L1210 cells assessed as body weight change at 18.3 mg/kg, ip qd administered for 5 days measured on day 8 co-administered with 27 mg/kg prednisone (reference value: 1.81 +/- 0.79 g); assay type: organism-based; settings: in vivo, 120 h
# L1210 [13] = test: Antitumor activity against mouse L1210 cells allografted in C3D2F1/J mouse assessed as median survival time at 18.2 mg/kg, ip qd administered for 5 days co-administered with 27 mg/kg prednisolone (reference value: 9 days); assay type: functional
# L1210 [14] = test: Antitumor activity against mouse L1210 cells allografted in C3D2F1/J mouse assessed as median survival time at 18.3 mg/kg, ip qd administered for 5 days co-administered with 27 mg/kg prednisone (reference value: 9 days); assay type: functional
# L1210 [15] = test: Antitumor activity against mouse L1210 cells allografted in C3D2F1/J mouse assessed as increase in life span at 18.2 mg/kg, ip qd administered for 5 days co-administered with 27 mg/kg prednisolone relative to control; assay type: functional
# L1210 [16] = test: Antitumor activity against mouse L1210 cells allografted in C3D2F1/J mouse assessed as increase in life span at 18.3 mg/kg, ip qd administered for 5 days co-administered with 27 mg/kg prednisone relative to control; assay type: functional
# L1210 [17] = test: Antitumor activity against mouse L1210 cells allografted in C3D2F1/J mouse assessed as median survival time at 25 mg/kg, ip qd administered for 5 days (reference value: 9 days); assay type: functional; settings: route intraperitoneal
# L1210 [18] = test: Antitumor activity against mouse L1210 cells allografted in C3D2F1/J mouse assessed as median survival time at 75 mg/kg, ip qd administered for 5 days (reference value: 9 days); assay type: functional; settings: route intraperitoneal
# L1210 [19] = test: Antitumor activity against mouse L1210 cells allografted in C3D2F1/J mouse assessed as median survival time at 100 mg/kg, ip qd administered for 5 days (reference value: 9 days); assay type: functional; settings: route intraperitoneal
# L1210 [20] = test: Antitumor activity against mouse L1210 cells allografted in C3D2F1/J mouse assessed as increase in life span at 75 mg/kg, ip qd administered for 5 days relative to control; assay type: functional; settings: 120 h, route intraperitoneal
# L1210 [21] = test: Antitumor activity against mouse L1210 cells allografted in C3D2F1/J mouse assessed as increase in life span at 100 mg/kg, ip qd administered for 5 days relative to control; assay type: functional; settings: 120 h, route intraperitoneal
# Mus musculus [22] = test: Toxicity in C3D2F1/J mouse allografted with mouse L1210 cells assessed as body weight change at 75 mg/kg, ip qd administered for 5 days measured on day 8 (reference value: 1.81 +/- 0.79 g); assay type: organism-based; design: dose 75 mg/kg, route intraperitoneal; settings: in vivo, 120 h
# Mus musculus [23] = test: Toxicity in C3D2F1/J mouse allografted with mouse L1210 cells assessed as body weight change at 100 mg/kg, ip qd administered for 5 days measured on day 8 (reference value: 1.81 +/- 0.79 g); assay type: organism-based; design: dose 100 mg/kg, route intraperitoneal; settings: in vivo, 120 h
# [24] = Drug degradation assessed as ara-C formation at 5 umol at pH 9 after 24 hrs by UV analysis in presence of Crotalus adamanteus 5'-nucleotidase; assay type: physicochemical; settings: buffer, pH 9, 24 h
# How it was run: (§2)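 Crude Crotalus adamanteus venom: 5 μmol conjugate in Tris-HCl buffer (pH 8.8) with 2.5 mg venom, 0.5 mL total, incubated 37 °C for 24 h. Products were resolved by paper chromatography alongside authentic markers.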
# [25] = Drug degradation assessed as steroid formation at 5 umol at pH 9 after 24 hrs by UV analysis in presence of Crotalus adamanteus 5'-nucleotidase; assay type: physicochemical; settings: buffer, pH 9, 24 h; how it was run: as §2
# [26] = Hydrolytic stability of the compound assessed as remaining compound level at 5 umol at pH 4.8 at 25 degC after 24 hrs by UV analysis in presence of wheat germ acid phosphatase; assay type: physicochemical; settings: read-out: Stability
# How it was run: (§3)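 5 μmol conjugate in NaOAc buffer (pH 4.8) with 3 mg crude wheat germ acid phosphatase, 0.5 mL total, held at 25 °C for 24 h. Products were separated by paper chromatography against authentic markers.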
# [27] = Hydrolytic stability of the compound at 5 umol at pH 8 at 25 degC after 24 hrs by UV analysis in presence of bacterial alkaline phosphatase; assay type: physicochemical; settings: isolated protein, pH 8, 24 h
# How it was run: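 5 μmol conjugate in Tris-HCl (pH 8.0) with bacterial alkaline phosphatase suspension, 0.5 mL total, incubated at 25 °C for 24 h. Paper chromatography against authentic markers.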
# [28] = Metabolic stability in baboon plasma assessed as remaining compound level at 5 umol at 37 degC after 24 hrs by UV analysis; assay type: ADME, cell-free; settings: papio anubis, read-out: Stability
# How it was run: (§4)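 5 μmol conjugate in 0.5 mL fresh baboon plasma, incubated at 37 °C for 24 h. Intact conjugate and products were separated by paper chromatography with authentic markers.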
# [29] = Drug degradation assessed as compound hydrolysis at 5 umol at pH 4.8 at 25 degC after 24 hrs by UV analysis in presence of wheat germ acid phosphatase; assay type: physicochemical; settings: read-out: Drug degradation; how it was run: as §3
# [30] = Drug degradation in baboon plasma at 5 umol at 37 degC after 24 hrs by UV analysis; assay type: ADME, cell-free; settings: papio anubis, read-out: Drug degradation; how it was run: as §4
# L1210 [31] = test: Antitumor activity against mouse L1210 cells allografted in C3D2F1/J mouse assessed as median survival time at 24.2 mg/kg, ip qd administered for 5 days (reference value: 10 days); assay type: functional; settings: route intraperitoneal
# L1210 [32] = test: Antitumor activity against mouse L1210 cells allografted in C3D2F1/J mouse assessed as increase in life span at 24.2 mg/kg, ip qd administered for 5 days relative to control; assay type: functional; settings: 120 h, route intraperitoneal
# Mus musculus [33] = test: Toxicity in C3D2F1/J mouse allografted with mouse L1210 cells assessed as body weight change at 24.2 mg/kg, ip qd administered for 5 days measured on day 8 (reference value: 1.81 +/- 0.79 g); assay type: organism-based; design: dose 24.2 mg/kg, route intraperitoneal; settings: in vivo, 120 h
# L1210 [34] = test: Cytotoxicity against mouse L1210 cells assessed as growth inhibition measured at 72 hrs in presence of 5 uM prednisolone by trypan blue exclusion assay; assay type: functional; settings: L1210, 72 h, read-out: ED50 (the source's name); how it was run: as §1
# L1210 [35] = test: Cytotoxicity against mouse L1210 cells assessed as growth inhibition measured at 72 hrs in presence of 100 uM prednisolone by trypan blue exclusion assay; assay type: functional; settings: L1210, 72 h, read-out: ED50 (the source's name); how it was run: as §1
structure (smiles),measurement,setting,value
Nc1ccn([C@@H]2O[C@H](CO)[C@@H](O)[C@@H]2O)c(=O)n1 [CYTARABINE],EC50,L1210 [1],0.1 µM
same,MST,L1210 [2],10 days
same,ILS at 25 mg/kg,L1210 [3],18.8%
same,ILS at 50 mg/kg,L1210 [4],11.1%
same,MST,L1210 [5],9.5 days
same,ILS at 18.2 mg/kg,L1210 [6],45%
same,Activity,Mus musculus [7],-3.8 g
same,Activity,Mus musculus [8],-4.2 g
same,Activity,Mus musculus [9],-3.64 g
same,MST,L1210 [10],14.5 days
same,Activity,Mus musculus [11],-2.46 g
same,Activity,Mus musculus [12],-1.25 g
same,MST,L1210 [13],14 days
same,MST,L1210 [14],13 days
same,ILS,L1210 [15],40%
same,ILS,L1210 [16],44%
C[C@]12C=CC(=O)C=C1CC[C@@H]1[C@@H]2C(=O)C[C@@]2(C)[C@H]1CC[C@]2(O)C(=O)CO[P+]([O-])(O)OC[C@H]1O[C@@H](n2ccc(N)nc2=O)[C@@H](O)[C@@H]1O (stereo not given in full),EC50,L1210 [1],0.5 µM
same,MST,L1210 [17],14.5 days
same,MST,L1210 [2],18 days
same,MST,L1210 [18],14 days
same,MST,L1210 [19],10 days
same,ILS at 25 mg/kg,L1210 [3],61.1%
same,ILS at 50 mg/kg,L1210 [4],100%
same,ILS at 75 mg/kg,L1210 [20],55.6%
same,ILS at 100 mg/kg,L1210 [21],11.1%
same,Activity,Mus musculus [7],-0.14 g
same,Activity,Mus musculus [8],-0.3 g
same,Activity,Mus musculus [22],-0.75 g
same,Activity,Mus musculus [23],-1.5 g
same,Drug degradation,[24],50%
same,Drug degradation,[25],50%
same,"remaining at 24 h, 5 umol",[26],7%
same,Stability,[27],Stable
same,"remaining at 24 h, 5 umol",[28],74%
same,"metabolised at 24 h, 5 umol",[29],88%
same,"metabolised at 24 h, 5 umol",[30],15%
Nc1ccn([C@@H]2O[C@H](COP(=O)(O)O)[C@@H](O)[C@@H]2O)c(=O)n1 [CYTARABINE 5'-PHOSPHATE],EC50,L1210 [1],0.05 µM
same,MST,L1210 [2],9 days
same,MST,L1210 [31],16.5 days
same,ILS at 50 mg/kg,L1210 [4],0%
same,ILS at 24.2 mg/kg,L1210 [32],65%
same,Activity,Mus musculus [8],-4.32 g
same,Activity,Mus musculus [33],-3.52 g
same,EC50,L1210 [34],0.01 µM
same,EC50,L1210 [35],0.005 µM
